Measured values reported in PubChem BioAssay AID552 (SRMLSC, 2006).
Among all 20,000 compounds or so, about 10 (0.05%) were called active. This is one part of a sample in which actives are shown more often than they occur. Unmarked numbers belong to inactive results. Rule as the data show it: active = inhibition above about 40%; inactive = the rest.

Experiment: growth inhibitors of wild type E. coli, primary screen, strain BW25113 wild type, absorbance readout (AID 552);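 also: bacteria exposed to compound for 20 hours at 37 °C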
Details: OD600, at 10 µM, active compounds read high
Summary of the method: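 assay system = bacterial strain in a whole-cell growth screen | quantity = inoculum from a 1:1000 dilution of a 1.5 h subculture | buffer or medium = LB broth with 50 µg/mL kanamycin | compound dosing = one dose, 10 µM final | schedule = compound exposure of 20 h at 37 °C | technique = absorbance at 615 nm as a measure of bacterial growth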

SMILES	inhibition
CC1=C(C(=O)OC2CCCCC2)C(c2cccnc2)n2ncnc2N1 (centres undefined)	-3.82%
Cc1cc(NC(=O)Cn2nc(C(F)(F)F)c3c2CCCC3)no1	-16.9%
O=C(CSc1nnc(-c2cccs2)n1-c1ccccc1)NCc1ccco1	-20.9%
COc1ccc(-c2nc(SCC(=O)N3CCOCC3)n[nH]2)cc1	-14%
O=C(Nc1ccccc1)N(Cc1cccnc1)Cc1ccco1	-3.67%
CCC(=O)Nc1nc(OC)cc(OC)n1	-16.5%
COCCCN1C(=O)C(=O)/C(=C(/O)c2ccc3c(c2)CC(C)O3)C1c1cccnc1 (centres undefined)	-17.6%
Cc1cc(Cl)c(S(=O)(=O)NCCC(=O)O)cc1OCC(N)=O	-0.81%
CCn1c(SCC(=O)Nc2nccs2)nnc1-c1ccncc1	-9.46%
CC(=O)Nc1ccc(S(=O)(=O)Nc2cccc(NC(=O)C(C)(C)C)c2)cc1	-16.1%
CCc1nnc(NC(=O)c2ccc(S(=O)(=O)NC3CCCCC3)cc2)s1	-3.77%
COc1cccc(-c2nc(S(=O)(=O)c3ccccc3)c(N3CCOCC3)o2)c1	7.07%
Cc1ccc(S(=O)(=O)N(C)CC(=O)NC2CCCC2)cc1	-2.1%
COc1ccccc1NC1=NC2(CCCC2)N=C(N)N1	5.8%
O=C(CSc1nc(-c2ccco2)cc(C(F)(F)F)n1)N1CCc2ccccc2C1	-19.6%
COc1ccc(C(=O)Nc2cccnc2)cc1C(=O)Nc1cccnc1	1.96%
COCCOC(=O)C1=C(C)NC(=O)CC1c1cc2c(cc1Br)OCO2 (centres undefined)	-1.9%
O=C(CS(=O)(=O)Cc1ccccc1)Nc1cccnc1	6.45%
Cc1occc1C(=O)Nc1nnc(C2CCCCC2)s1	0.21%
CN(C)[C@@H]1C(=O)C(C(N)=O)=C(O)[C@@]2(O)C(=O)C3=C(O)c4c(O)ccc(Cl)c4[C@@H](O)[C@H]3C[C@@H]12	43.4% (active)
COc1ccc(CSc2nc(N3CCOCC3)c3c(c2C#N)CC(C)(C)OC3)cc1	-19.4%
O=C(O)Cc1ccc(NC(=O)c2cccs2)cc1	-19.2%
COc1ccc(-c2noc(COc3ccc(Cl)c(C)c3)n2)cc1	15.8%
CC(Nc1nc(N2CCCC2)nc2ccccc12)c1ccccc1 (centres undefined)	-5.16%
C=CCn1c(SCc2nnc(-c3ccccc3)o2)nnc1C(O)c1ccccc1 (centres undefined)	-17.5%

SMILES	inhibition
COC(=O)Cc1c(C)c2ccc(OCC(=O)NCc3ccc4c(c3)OCO4)cc2oc1=O	-21.1%
Cc1cc2c(cc1C)NC(c1ccccn1)C1=C(CC(C)(C)CC1=O)N2 (centres undefined)	-18.9%
COC(=O)C(C)Sc1nc2c(c(=O)n(C)c(=O)n2C)n1Cc1cccc(C)c1 (centres undefined)	8.4%
CCCOc1ccc(NC(=O)C2CCCNC2=O)cc1 (centres undefined)	-30.8%
Cc1cc(Cl)ccc1N1C(=O)CC(SCCC(=O)O)C1=O (centres undefined)	0.27%
CC(C)NS(=O)(=O)c1ccc(OCC(=O)Nc2ccc3c(c2)OCCO3)cc1	-17.1%
COc1ccc2c(CC(=O)Nc3nnc(C4CC4)s3)coc2c1	-3.61%
COc1ccccc1-c1cc(C(=O)NCCCn2ccnc2)no1	-4.16%
CCCCn1c(CN2CCN(CCO)CC2)nc2ccccc21	-3.29%
CCC(Oc1ccccc1)C(=O)NCc1cccnc1 (centres undefined)	-21.9%
CCC1=C(C(=O)OC)C(c2cc(OC)ccc2OC)C(C#N)=C(N)O1 (centres undefined)	-1.96%
Cn1c(=O)[nH]c(=O)c2c1nc(N(CCO)Cc1ccccc1)n2Cc1ccccc1Cl	-2.48%
COCCn1c(CN(Cc2ccccc2)Cc2ccccc2)nc2c1c(=O)n(C)c(=O)n2C	12.3%
Cc1cc(C)n(C(=O)c2ccc(S(=O)(=O)N3CCCC3)cc2)n1	-20.2%
O=C(Nc1ccccc1N1CCCCC1)c1cccc(F)c1	0.18%
CCCC1CC(C)(C(=O)Cn2[nH]c(=O)ccc2=O)OC1=O (centres undefined)	19.6%
CC(=O)N1C(=O)C2(Nc3ccccc3N2)c2ccccc21	7.24%
COC(=O)c1ccc(C2CC(=O)Nc3cc(OC)c(OC)cc32)cc1 (centres undefined)	-20.6%
CCn1c(CNC(=O)c2ccc(OC)c(OC)c2)nnc1SCC(=O)Nc1ccccc1	-11.8%
Cc1ccc(C)c(S(=O)(=O)N2CC(=O)Nc3ccccc32)c1	-14.8%
COC(=O)Nc1ccc(S(=O)(=O)N(C)CC(F)(F)C(F)F)cc1	-3.1%
COc1cc(NS(=O)(=O)c2ccccc2)ccc1-n1nc(C)cc1C	-15.6%
O=C1C2(c3ccccc3)CN(CCCO)CC1(c1ccccc1)CN(CCCO)C2	-16.6%
CN(C)S(=O)(=O)c1ccc(Oc2ccc(S(=O)(=O)N(C)C)cc2)cc1	7.29%
Cc1noc(C)c1CSc1nc2cc(S(=O)(=O)N3CCOCC3)ccc2o1	-3.26%

SMILES	inhibition
CCCCNC(=O)c1ccccc1NC(=O)c1ccccc1N(C)S(C)(=O)=O	-21%
COc1ccc(CCNS(=O)(=O)c2ccc(C(=O)NCc3ccco3)cc2)cc1OC	8.04%
COC(=O)COc1ccc2oc(=O)cc(C)c2c1	-18.5%
O=C(NCc1ccco1)c1cc(-c2cccnc2)nc2ccc(Cl)cc12	-19.8%
Nc1nc(SCCOc2ccccc2)n[nH]1	6.28%
CC12CCC(C(=O)N3CCN(c4ncccn4)CC3)(c3nc4ccccc4nc31)C2(C)C (centres undefined)	-25.6%
Cc1nn(-c2ccccc2)c2[nH]c(C(F)(F)F)cc(=O)c12	-5.63%
COc1ccc(S(=O)(=O)N2CCOCC2)cc1C(=O)Nc1nc2ccccc2s1	4.62%
Cc1nonc1NC(=O)c1ccccc1Br	-2.2%
CCOC(=O)C1CCN(C(=O)Cn2cc(C#N)c3ccccc32)CC1	6.78%
O=C(Nc1nn(Cc2ccccc2F)cc1Br)c1cccs1	-14.1%
COC(=O)Nc1c(C)n(C)n(-c2ccccc2)c1=O	-2.62%
CN(C)CCNC(CC(=O)Nc1ccc(Cl)c(Cl)c1)C(=O)O (centres undefined)	-14.6%
Cc1nnc2sc(-c3ccco3)nn12	-19.1%
CC1CC(C)CN(CC(=O)Nc2ccc(S(N)(=O)=O)cc2)C1 (centres undefined)	0.613%
CCC(C)n1[nH]c(=O)c2c(C)cc(C)nc21 (centres undefined)	5.71%
COC(=O)c1ccc(Oc2nc(NC(C)C)nc(SC)n2)cc1	-19.1%
N#CC1=C(N)C(C#N)(C#N)[C@H](c2ccsc2)[C@H]2COCC=C12	-0.035%
COc1ccc(-c2cc3ccc(OCc4nn[nH]n4)cc3oc2=O)cc1	-2.44%
O=C(COc1ccccc1F)NC1CC1	-9.95%
CCOC(=O)CSc1nnc(CNC(=O)c2cccs2)n1-c1cc(OC)ccc1OC	6.52%
O=C(O)[C@@H]1CCCN1c1ncnc2sc3c(c12)CCC3	5%
CCOc1ccc(-c2nnn(CC(=O)N3CCN(c4ccc(F)cc4)CC3)n2)cc1OCC	-5.75%
Cc1ccc(NC2=NC(c3ccccc3)n3c(nc(C)cc3=O)N2)cc1 (centres undefined)	-1.73%
O=C1CC(c2ccccc2)CC(O)=C1C=NCCN1CCOCC1 (centres undefined)	0.58%

SMILES	inhibition
CCCC(=O)Nc1ccc(C(=O)NCCCn2ccnc2)cc1	-11.9%
CC(C(=O)N1CCOCC1)N1c2cccc3cccc(c23)S1(=O)=O (centres undefined)	-6.66%
Cc1cc(C)nc(SCc2nnc(SCC(=O)Nc3ncc(C)s3)n2Cc2ccco2)n1	-3.82%
CCOC(=O)CSc1nnc(-c2ccncc2)o1	-0.95%
Cc1cc(C(F)(F)F)nn1CC(=O)N1CCCC1	3.35%
O=S(=O)(N1CCOCC1)N1CCN(c2ccccc2F)CC1	-11.7%
NC(=O)CSc1oc(-c2cccs2)nc1S(=O)(=O)c1ccccc1	-19.6%
Cc1cc(C)nc(NC(=O)C(C)N2C(=O)c3ccccc3C2=O)n1 (centres undefined)	-17.9%
Cc1ccc(-c2noc(-c3ccccc3C(=O)NCC3CCCO3)n2)cc1 (centres undefined)	8.67%
CCn1cc(NC(=O)Nc2ccc(OC)c(OC)c2)c(C(N)=O)n1	-17.1%
Cc1cc(C(=O)NCCCc2ccccc2)no1	-3.97%
CCS(=O)(=O)NCCc1ccc(OC)c(OC)c1	-17.9%
O=C(c1ccco1)N1CCN(C(=O)C2CC(c3ccc(F)cc3)=NO2)CC1 (centres undefined)	9.27%
Cc1cccc(C(=O)Nc2ccc(CC(=O)O)cc2)c1	-0.63%
CCOC(=O)c1cc(NC(=O)c2cccnc2)cc(C(=O)OCC)c1	-7.79%
COCCCn1c(CCC(=O)O)ccc1-c1ccc(F)cc1	-9.43%
CCN(Cc1nc2ccccc2c(=O)[nH]1)Cc1cc(=O)oc2cc(C)c(C)cc12	-2.52%
Cc1cc(C)nc(N2C(=O)CC(Cc3ccccc3)C2=O)n1 (centres undefined)	-9.77%
COC(=O)c1ccc(Oc2nc(Nc3ccc(F)cc3)nc(N3CCCC3)n2)cc1	-16.9%
Cc1cc(=O)n(C)c(=O)n1CCCNc1ccccc1	8.62%
CS(=O)(=O)N(CC(=O)N1CCOCC1)c1ccc2c3c(cccc13)CC2	-16.3%
C/C(=C(\C#N)C(=O)NCCCN1CCOCC1)N(C)C	2.5%
O=C(Cc1nn[nH]n1)NCCC1=CCCCC1	17.3%
CCOC(=O)n1c(SCC(=O)N(CC)CC)nc2ccccc21	-3.3%
